One molecule from ChEMBL document CHEMBL1131409, “Human telomerase inhibition by regioisomeric disubstituted amidoanthracene-9,10-diones” (J Med Chem, 1998) can be followed below.

The test system of one test is CH1. Kind of test: In vitro cytotoxicity against CH1 ovarian cells using the sulforhodamine B(SRB) assay. The class given is functional, cell-based. The note with it: Homo sapiens. Summed up:
(§1)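 SRB growth assay. 3000–6000 cells were seeded and attached overnight. Agents were dissolved at 500 μM in water and added in quadruplicate at final 0.05, 0.25, 1, 5 and 25 μM. After 96 h, cells were fixed with cold 10% TCA and stained with 0.4% SRB. A540 was expressed as percent of untreated control and the 50% growth-inhibitory concentration was derived.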

A further test deals with SK-OV-3. The experiment in a line: In vitro cytotoxicity against SKOV-3 ovarian cells using the sulforhodamine B(SRB) assay. It counts as functional, cell-based. The note with it: Homo sapiens. In outline:
as §1

In test [1] the target is Telomerase reverse transcriptase (Homo sapiens, UniProt O14746). Kind of test: Inhibitory activity of telomerase was measured using the TRAP assay. In outline: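 Cell-free modified TRAP with extracts from exponentially growing A2780 ovarian carcinoma cells. 0.04 μg protein was incubated with TS primer, dNTPs (50 μM each) and [α-32P]dCTP in TRAP buffer (pH 8.3, 68 mM KCl) ± agent, up to 50 μM final, for 20 min at 25 °C. Then 80 °C for 5 min, CX primer plus Taq, 31 PCR cycles. Products read by gel phosphorimaging/autoradiography or filter scintillation counting. IC50 taken as 50% inhibition relative to controls.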

For a further test, the system named is A2780. Kind of test: In vitro cytotoxicity against A2780 ovarian cells using the sulforhodamine B(SRB) assay. It counts as functional, cell-based. The note with it: Homo sapiens. Summed up:
as §1

Sequence of Telomerase reverse transcriptase (O14746 whole entry): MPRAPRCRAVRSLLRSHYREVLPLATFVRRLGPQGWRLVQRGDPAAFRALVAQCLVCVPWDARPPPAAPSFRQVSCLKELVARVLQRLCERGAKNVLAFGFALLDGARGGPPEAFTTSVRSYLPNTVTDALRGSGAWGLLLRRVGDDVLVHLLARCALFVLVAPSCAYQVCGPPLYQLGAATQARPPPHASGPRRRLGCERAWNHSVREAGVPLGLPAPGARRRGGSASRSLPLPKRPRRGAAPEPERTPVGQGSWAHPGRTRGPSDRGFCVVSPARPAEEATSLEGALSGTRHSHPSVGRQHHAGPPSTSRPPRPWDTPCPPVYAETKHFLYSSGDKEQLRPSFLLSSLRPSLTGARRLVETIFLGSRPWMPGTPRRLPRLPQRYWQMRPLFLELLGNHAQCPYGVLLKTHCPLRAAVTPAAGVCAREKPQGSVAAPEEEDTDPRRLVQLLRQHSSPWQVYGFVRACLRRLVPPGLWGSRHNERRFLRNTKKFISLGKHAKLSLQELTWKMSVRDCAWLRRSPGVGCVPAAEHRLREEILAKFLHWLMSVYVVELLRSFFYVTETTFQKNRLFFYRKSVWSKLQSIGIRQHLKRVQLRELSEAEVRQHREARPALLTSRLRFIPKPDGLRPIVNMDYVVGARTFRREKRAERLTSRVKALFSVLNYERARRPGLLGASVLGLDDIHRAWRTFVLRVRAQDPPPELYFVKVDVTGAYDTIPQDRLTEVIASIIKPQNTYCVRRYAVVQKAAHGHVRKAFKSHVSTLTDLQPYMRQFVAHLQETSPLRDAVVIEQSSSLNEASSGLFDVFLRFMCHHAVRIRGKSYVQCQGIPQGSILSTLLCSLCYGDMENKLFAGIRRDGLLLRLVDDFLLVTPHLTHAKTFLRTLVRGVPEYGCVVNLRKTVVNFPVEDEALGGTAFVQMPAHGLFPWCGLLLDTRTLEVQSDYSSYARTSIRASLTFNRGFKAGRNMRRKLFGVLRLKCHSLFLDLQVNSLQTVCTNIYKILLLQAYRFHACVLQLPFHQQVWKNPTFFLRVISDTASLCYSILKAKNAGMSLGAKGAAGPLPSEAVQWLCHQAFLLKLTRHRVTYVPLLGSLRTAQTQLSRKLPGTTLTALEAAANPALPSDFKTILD

The IC50 is the concentration that inhibits the measured activity by half. The low end stands for greater potency in that assay, the high end for weaker potency in that assay. As for `CN(C)CCC(=O)Nc1cccc2c1C(=O)c1cccc(NC(=O)CCN(C)C)c1C2=O`, the IC50 in the test on CH1 is 370 nM; in the test with SK-OV-3, 620 nM; in test [1], 1300 nM; with A2780, 350 nM.
